ChEMBL document CHEMBL1140780, “The expedient synthesis of 1,5-benzothiazepines as a family of cytotoxic drugs” (Bioorg Med Chem Lett, 2008)

Key:
[1] = tested on: HL-60; experiment: Photocytotoxicity against human HL60 cells irradiated with 1.25 J cm^-2 ultraviolet radiation after 72 hrs by MTT assay; format: functional; conditions: HL-60, light or radiation study
Method in brief: (§1)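 Culture media, each with penicillin G, streptomycin and 10% FBS: HL-60 in RPMI-1640, NCTC 2544 in DMEM, LoVo in Ham's F12. Seeding was 8 × 10³ HL-60 or 5 × 10³ NCTC 2544/LoVo cells per well, 18 h at 37 °C. Drug in DMSO diluted with HBSS pH 7.2 was added for 30 min at 37 °C, then UVA applied (dose measured at 365 nm). Medium was replaced, 72 h incubation, MTT read-out. GI50 is the concentration giving 50% growth inhibition.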

[2] = tested on: HL-60; experiment: Photocytotoxicity against human HL60 cells irradiated with 2.5 J cm^-2 ultraviolet radiation after 72 hrs by MTT assay; format: functional; conditions: HL-60, light or radiation study; method in brief: as §1
[3] = Photocytotoxicity against human NCTC 2544 cells irradiated with 1.25 J cm^-2 ultraviolet radiation after 72 hrs by MTT assay; format: cell-based; method in brief: as §1
[4] = tested on: LoVo; experiment: Photocytotoxicity against human LoVo cells irradiated with 1.25 J cm^-2 ultraviolet radiation after 72 hrs by MTT assay; format: functional; conditions: light or radiation study; method in brief: as §1
[5] = Photocytotoxicity against human NCTC 2544 cells irradiated with 2.5 J cm^-2 ultraviolet radiation after 72 hrs by MTT assay; format: cell-based; method in brief: as §1
[6] = tested on: LoVo; experiment: Photocytotoxicity against human LoVo cells irradiated with 2.5 J cm^-2 ultraviolet radiation after 72 hrs by MTT assay; format: functional; conditions: light or radiation study; method in brief: as §1

Compound	GI50 [1] [µM]	GI50 [2] [µM]	GI50 at 72 h [3] [µM]	GI50 [4] [µM]	GI50 at 72 h [5] [µM]	GI50 [6] [µM]
COc1ccc2c(c1)SC(C(=O)O)CC(c1ccc(F)cc1C)=N2 (stereo not given)	> 10	10	–	–	–	–
Cc1cc(F)ccc1C1=Nc2c(Cl)cccc2SC(C(=O)O)C1 (stereo not given)	> 10	6.9	> 20	16.8	6.9	9.8
Cc1cc(F)ccc1C1=Nc2c(F)cccc2SC(C(=O)O)C1 (stereo not given)	6.6	0.8	7	3.8	2.6	1.94
COc1cccc2c1C(=O)c1c(O)c3c(c(O)c1C2=O)C[C@@](O)(C(=O)CO)C[C@@H]3O[C@H]1C[C@H](N)[C@H](O)[C@H](C)O1 [DOXORUBICIN]	2.36	1.45	3.04	8.54	1.32	5.48
Cc1cc(F)ccc1C1=Nc2c(Br)cccc2SC(C(=O)O)C1 (stereo not given)	2.5	0.9	> 20	> 20	> 20	13.2
Cc1cc(F)ccc1C1=Nc2ccc(Cl)cc2SC(C(=O)O)C1 (stereo not given)	> 10	6.8	–	–	–	–
Cc1ccc2c(c1)SC(C(=O)O)CC(c1ccc(F)cc1C)=N2 (stereo not given)	> 10	10	–	–	–	–
